ChEMBL document CHEMBL1140061, “Novel azolyl-(phenylmethyl)]aryl/heteroarylamines: potent CYP26 inhibitors and enhancers of all-trans retinoic acid activity in neuroblastoma cells” (Bioorg Med Chem, 2008)
The source made the active and inactive calls. The rule behind the calls is not given here.

What was measured:
[1] = target: T1, Cytochrome P450 26A1 (Homo sapiens, UniProt O43174); assay: Inhibition of CYP26A1 in human MCF7 cells
T1 sequence (O43174 whole entry): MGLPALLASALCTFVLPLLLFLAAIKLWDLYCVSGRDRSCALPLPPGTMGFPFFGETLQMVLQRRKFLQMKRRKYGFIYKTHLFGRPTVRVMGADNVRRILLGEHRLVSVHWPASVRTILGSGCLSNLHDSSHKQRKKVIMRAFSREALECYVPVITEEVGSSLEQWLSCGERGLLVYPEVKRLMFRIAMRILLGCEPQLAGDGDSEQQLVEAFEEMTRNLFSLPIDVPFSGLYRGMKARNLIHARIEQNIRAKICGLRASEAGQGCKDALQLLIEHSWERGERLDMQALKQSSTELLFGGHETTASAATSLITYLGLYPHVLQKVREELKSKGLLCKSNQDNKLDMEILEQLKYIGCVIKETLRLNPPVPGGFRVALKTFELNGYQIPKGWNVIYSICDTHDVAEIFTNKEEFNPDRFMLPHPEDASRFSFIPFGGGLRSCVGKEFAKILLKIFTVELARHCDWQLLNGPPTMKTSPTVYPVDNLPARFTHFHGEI

[2] = system: SH-SY5Y; assay: Increase of all-trans retinoic acid-induced CYP26B1 mRNA expression in human SH-SY5Y cells at 1 uM after 24 hrs relative to all-trans retinoic acid; type: functional
In short: (§1)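 SH-SY5Y neuroblastoma cells were grown at 37 °C in RPMI 1640 with 10% foetal calf serum and 2 mM L-glutamine under 5% CO2. Inhibitor was given alone or with atRA (DMSO vehicle) for 24 h. Total RNA was reverse transcribed and CYP26B1 was measured by TaqMan real-time PCR, normalised to β-actin. Results are fold change versus atRA-only cells by the comparative Ct method, mean ± S.E.M., n ≥ 3.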

[3] = system: SH-SY5Y; assay: Increase in all-trans retinoic acid-induced CYP26B1 mRNA expression in human SH-SY5Y cells at 0.01 to 10 uM after 24 hrs relative to all-trans retinoic acid; type: functional; details: in the assay text read “0.1 to 10 uM” for “0.01 to 10 uM”; in short: as §1
[4] = system: SH-SY5Y; assay: Increase of CYP26B1 mRNA expression in human SH-SY5Y cells; type: functional, cell-based; in short: as §1
[5] = system: SH-SY5Y; assay: Increase in all-trans retinoic acid-induced CYP26B1 mRNA expression in human SH-SY5Y cells at 10 uM relative to R116010; type: functional, cell-based
[6] = system: T47D; assay: Inhibition of all-trans retinoic acid metabolism in human T47D cells; type: functional, cell-based

Row | SMILES | IC50 [1] [µM] | other results
1 | c1ccc(Nc2ccc(C(c3ccccc3)n3ccnc3)cc2)cc1 (stereo unspecified) | 5 | 
2 | c1ccc(C(c2ccc(Nc3nc4ccccc4[nH]3)cc2)n2ccnc2)cc1 (stereo unspecified) | 2.5 | 
3 | CC(c1ccc(Nc2ccccc2)cc1)n1cncn1 (stereo unspecified) | > 50 | 
4 | CC(c1ccc(Nc2ccc3ccccc3c2)cc1)n1ccnc1 (stereo unspecified) | 15 | 
5 | C[C@H]([C@@H](c1ccc(Nc2nc3ccccc3s2)cc1)n1ccnc1)N(C)C |  | fold change (FC) [2]: 5; IC50 [6]: 0.0087 µM
6 | CC(c1ccc(Nc2ccccc2)cc1)n1ccnc1 (stereo unspecified) | 35 | 
7 | c1ccc(C(c2ccc(Nc3ccc4c(c3)CCC4)cc2)n2ccnc2)cc1 (stereo unspecified) | 1 | 

More lines, main results first:

Row | IC50 [1] [µM] | SMILES | other results
8 | 5 | c1ccc(Nc2ccc(C(c3ccccc3)n3cncn3)cc2)cc1 (stereo unspecified) | Activity [2]: inactive
9 | 7 | c1ccc(-c2ccc(C(c3cc4ccccc4o3)n3cncn3)cc2)cc1 (stereo unspecified) | 
10 | 0.9 | c1ccc(C(c2ccc(Nc3nc4ccccc4o3)cc2)n2ccnc2)cc1 (stereo unspecified) | fold change (FC) [3]: 4; Activity [4]: inactive
11 | 0.5 | c1ccc(C(c2ccc(Nc3ccc4ccccc4c3)cc2)n2ccnc2)cc1 (stereo unspecified) | Activity [4]: inactive; Activity [5]: Active
12 | 4.5 | CCc1ccc(C(c2cc3ccccc3o2)n2cncn2)cc1 (stereo unspecified) | 
13 | 1.5 | c1ccc(C(c2ccc(Nc3nc4ccccc4s3)cc2)n2ccnc2)cc1 (stereo unspecified) | fold change (FC) [3]: 2; Activity [4]: inactive
